D1 allo mod = D1 CRE-luciferase signal change, two-sided – cell-based, HEK293 D1, dopamine EC30, D1 allosteric modulator project, primary screen; D(1A) dopamine receptor (Homo sapiens), P21728; B-score at 10 µM; dopamine EC30 potentiation; actives deviate in either direction; 5.9% of 58,000 active;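 active = luminescence count or its row- and column-corrected plate score outside the 99.7% band of the plate's sample wells, on either side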
BAP1 block = inhibitors of BAP1 deubiquitinase, primary screen, biochemical, Ub-AMC fluorescence, kinetic; calls only at 20 µM; recombinant BAP1, Ub-AMC hydrolysis fluorescence kinetic; stronger effect = lower value; Ubiquitin carboxyl-terminal hydrolase BAP1 (Homo sapiens), Q92560; 0.48% of 72,000 active;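 active = activity remaining at or below 50% of control, provided the compound also passes the data quality filters; inactive = the rest, including low values that fail the filters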
M1 antagonist = antagonists of rat M1 muscarinic receptor; CHO-M1 cells, Fluo-4 calcium, ACh EC80 antagonist mode; stronger effect = lower value; AID 628, 2007; B-score at 10 µM; Muscarinic acetylcholine receptor M1 (Rattus norvegicus), P08482; 3.4% of 64,000 active;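 active = calcium fluorescence response, raw or row-and-column corrected B-score, differing from the plate sample mean either way at a set confidence level, mostly lower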
Target sequence (P08482 whole entry, looked up): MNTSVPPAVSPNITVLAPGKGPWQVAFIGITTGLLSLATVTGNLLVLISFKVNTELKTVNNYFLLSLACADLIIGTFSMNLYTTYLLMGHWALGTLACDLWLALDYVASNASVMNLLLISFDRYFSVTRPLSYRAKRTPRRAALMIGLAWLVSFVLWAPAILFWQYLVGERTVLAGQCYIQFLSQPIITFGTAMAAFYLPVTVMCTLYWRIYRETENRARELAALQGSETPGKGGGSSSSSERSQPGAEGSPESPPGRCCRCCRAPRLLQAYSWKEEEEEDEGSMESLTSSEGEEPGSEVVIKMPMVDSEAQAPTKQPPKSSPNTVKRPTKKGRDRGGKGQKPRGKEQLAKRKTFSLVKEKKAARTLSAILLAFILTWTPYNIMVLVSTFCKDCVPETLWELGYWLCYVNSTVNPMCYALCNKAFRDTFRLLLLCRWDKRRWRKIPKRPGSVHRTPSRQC
DAT uptake mod = changed hDAT dopamine uptake under cocaine IC80, either direction, primary screen, cocaine antagonist project, cell-based, LLC-PK1 hDAT, [14C]-dopamine uptake, MLSMR; LLC-PK1 hDAT cells, [14C]-dopamine uptake with cocaine IC80; actives deviate in either direction; B-score at 10 µM; 1.3% of 110,000 active; AID 449768, 2010;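 active = Z score or B-score, a plate-position-corrected score, falls beyond the plate's 99.7% confidence bounds, in either direction; inactive = both scores lie inside the 99.7% bounds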
HEK293 NFkB inh = inhibitors of PMA/ionomycin-induced NF-kB reporter, primary screen, antigen receptor NF-kB inhibitor project, cell-based, HEK-293 luciferase reporter, luminescence; HEK-293 NF-kB luciferase reporter; 0.21% of 62,000 active; inhibition, % at 3 µM;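 active = inhibition above the mean of all tested compounds plus 3 SD, cut at about 40% in these data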
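Material: HEK-293 cells with stable firefly luciferase reporter driven by four HIV NF-kB elements / Also added: PMA plus ionomycin mix as NF-kB-activating stimulus / Compound dosing: 3 µM once, 0.30% DMSO / Times: 1 h pretreatment, 16 h stimulation, 37 °C / Signal: luminescence / Evaluation: per-plate % inhibition versus controls / Benchmarks: DMSO and 10 µM reference inhibitor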
M1 ag = M1 muscarinic receptor agonists, primary screen, CHO-M1 cells, Fluo-4 calcium, agonist mode | Fluo-4 calcium fluorescence; stronger effect = higher value | B-score at 10 µM | 3% of 64,000 active;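 active = fluorescence rise, raw or as B-score row- and column-corrected plate score, outside the 99.7% band of its plate's samples, either direction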
M1 agonist conf = rat M1 muscarinic receptor agonists, confirmation, CHO-M1 cells, Fluo-4 calcium, duplicate retest; fluorescence change (max-min) at 10 µM; shares compounds with M1 ag; Fluo-4 calcium fluorescence, agonist mode; actives lie on both sides; 19% of 1,700 active;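 active = fluorescence change differs from the solvent-only DMSO control mean at a set confidence level in both duplicate runs; inconclusive = differs from solvent-only control mean in just one of two runs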;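 note: an EC20 dose of acetylcholine follows compound addition during the same imaging run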
M4 agonist ctr = agonist activity at rat M4 receptor, confirmation, counter-screen for M1 allosteric modulator project, cell-based, agonist mode; fluorescence change (max-min) at 10 µM; shares compounds with M1 ag; AID 1741, 2009; 9% of 1,700 active; CHO M4/Gqi5 cells, Fluo-4 calcium fluorescence; actives lie on both sides;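 active = fluorescence change differing from the plate's solvent-only control wells at 99.7% confidence in both duplicates, whether higher or lower; inconclusive = differs from solvent controls in only one of two duplicates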
A number is an active result. A selection: hits, their analogues and other compounds. The true share with any hit is near 7.2%.

How did COc1ccc(NC(C)=O)cc1NC(=O)CN1CCN(CC(=O)Nc2ccc(Cl)cc2)CC1 do in these assays?
D1 allo mod: inactive; BAP1 block: inactive; M1 antagonist: inactive; DAT uptake mod: inactive; HEK293 NFkB inh: inactive; M1 ag: inactive

What do the screens show for `CCOC(=O)C(=CNc1ccc(C)cc1C)C(=O)OCC`?
DAT uptake mod: inactive

What do the screens show for `CC1=CC(C)(C)N(C(=O)Nc2cccc(Cl)c2)c2cc(C)c(C)cc21`?
BAP1 block: inactive

How did O=C(c1ccco1)N1CCN(CC2CC3C=CC2C3)CC1 (stereo not given) do in these assays?
D1 allo mod: inactive; BAP1 block: inactive; M1 antagonist: -2.4; DAT uptake mod: inactive; HEK293 NFkB inh: inactive; M1 ag: 6.2; M1 agonist conf: inconclusive; M4 agonist ctr: inactive

Results for COc1ccc(-c2cc(C)c3c(ccc4ccccc43)n2)cc1 ?
BAP1 block: inactive

Results for Cc1nn(C(=O)c2ccccc2)c2c1C(=O)CC(C)(C)C2 ?
BAP1 block: inactive; M1 antagonist: inactive; DAT uptake mod: inactive; HEK293 NFkB inh: inactive; M1 ag: 9.7; M1 agonist conf: inactive; M4 agonist ctr: inconclusive

Results for COc1ccc(CNc2nc3c(c(=O)n(Cc4ccc(Br)cc4)c(=O)n3C)n2C)cc1 ?
D1 allo mod: -2.7; BAP1 block: inactive; M1 antagonist: inactive; DAT uptake mod: inactive; HEK293 NFkB inh: inactive; M1 ag: 3.4; M1 agonist conf: inactive; M4 agonist ctr: inactive

Results for CCCN(CCC)c1nc(C)cc(C(C#N)c2nc3ccccc3o2)n1 (stereo not given) ?
D1 allo mod: inactive; BAP1 block: inactive; M1 antagonist: inactive; DAT uptake mod: inactive; HEK293 NFkB inh: inactive; M1 ag: 6.4; M1 agonist conf: inactive; M4 agonist ctr: inactive

What do the screens show for `CCOC(=O)c1[nH]c2cc(OC)c(OC)cc2c1NC(=O)C(C)N1CCN(Cc2ccccc2)CC1` (stereo not given)?
D1 allo mod: inactive; BAP1 block: inactive; M1 antagonist: -4.3; DAT uptake mod: inactive; M1 ag: 3.8; M1 agonist conf: inconclusive; M4 agonist ctr: inactive

What do the screens show for `N#CCCn1c2c(ccc1=O)CCCC2`?
BAP1 block: inactive

How did COc1ccc(NC(=O)C2Cc3ccccc3CN2C(=O)c2ccccc2)cn1 (stereo not given) do in these assays?
D1 allo mod: inactive; BAP1 block: inactive; M1 antagonist: inactive; DAT uptake mod: 2.9; HEK293 NFkB inh: inactive; M1 ag: 16; M1 agonist conf: inconclusive; M4 agonist ctr: inconclusive

What do the screens show for `O=S(=O)(c1ccc(OCC(O)CN2CCCCC2)cc1)N1CCOCC1` (stereo not given)?
DAT uptake mod: inactive

What do the screens show for `CCN1CC=C2C(C#N)=C(N)C(C#N)(C#N)[C@H](c3cccc(OC)c3OC)[C@H]2C1`?
D1 allo mod: inactive; BAP1 block: inactive; M1 antagonist: inactive; DAT uptake mod: inactive; M1 ag: 271; M1 agonist conf: 307; M4 agonist ctr: inconclusive

What do the screens show for `CCCOc1ccc2ccccc2c1/C=N/n1c(C)nnc1-n1nc(C)cc1C`?
BAP1 block: inactive; M1 antagonist: inactive; DAT uptake mod: inactive; HEK293 NFkB inh: inactive; M1 ag: 3.36; M1 agonist conf: inconclusive; M4 agonist ctr: inactive

Results for Cc1ccccc1Cn1ccc(NC(=O)c2cnn3c(C(F)(F)F)cc(-c4ccco4)nc23)n1 ?
D1 allo mod: -4.4; M1 antagonist: -2.7; DAT uptake mod: inactive; HEK293 NFkB inh: inactive; M1 ag: 9.2; M1 agonist conf: inconclusive; M4 agonist ctr: inconclusive

Results for O=C(N1CCCC1)n1c(Cc2ccccc2)nc2ccccc21 ?
D1 allo mod: inactive; BAP1 block: inactive; M1 antagonist: inactive; DAT uptake mod: inactive; HEK293 NFkB inh: inactive; M1 ag: 6.4; M1 agonist conf: inconclusive; M4 agonist ctr: -82

Results for COc1cccc(N2CCN(c3c4c(nc5ncnn35)CCC4)CC2)c1 ?
D1 allo mod: inactive; BAP1 block: inactive; M1 antagonist: inactive; DAT uptake mod: inactive; HEK293 NFkB inh: inactive; M1 ag: 6.7; M1 agonist conf: inactive; M4 agonist ctr: inactive

How did CCCSc1nc2sc3c(c2c(=O)n1-c1ccccc1)CCC3 do in these assays?
BAP1 block: inactive

What do the screens show for `O=C(Cn1c2ccccc2c(=O)c2ccccc21)N1CCN(c2ccc([N+](=O)[O-])cc2)CC1`?
BAP1 block: inactive

What do the screens show for `CCOC(=O)c1c(C)oc2cc(Br)c(OCc3ccccc3Cl)cc12`?
BAP1 block: inactive

What do the screens show for `COc1cc(NC(=O)c2ccccc2)c(OC)cc1NC(=O)CN1CCN(c2ccccn2)CC1`?
D1 allo mod: inactive; BAP1 block: inactive; M1 antagonist: inactive; DAT uptake mod: inactive; HEK293 NFkB inh: inactive; M1 ag: 5.88; M1 agonist conf: inactive; M4 agonist ctr: inactive

What do the screens show for `CCOc1ccc(NC(=NS(=O)(=O)c2ccc(Cl)cc2)c2ccccc2)cc1`?
BAP1 block: inactive

How did Cn1c(C(=O)N2CCc3ccccc32)cc2c(=O)n3ccccc3nc21 do in these assays?
D1 allo mod: inactive; BAP1 block: inactive; M1 antagonist: inactive; HEK293 NFkB inh: inactive; M1 ag: inactive

Results for COc1ccc(OC)c(CCNC(=O)Cn2sc3nc(C)cc(C)c3c2=O)c1 ?
D1 allo mod: inactive; BAP1 block: inactive; M1 antagonist: inactive; DAT uptake mod: inactive; HEK293 NFkB inh: inactive; M1 ag: 8; M1 agonist conf: inconclusive; M4 agonist ctr: inactive

What do the screens show for `O=c1c(O)c(-c2cccs2)oc2ccccc12`?
D1 allo mod: inactive; M1 antagonist: -1.56; DAT uptake mod: inactive; HEK293 NFkB inh: inactive; M1 ag: 140; M1 agonist conf: 696; M4 agonist ctr: 622
